Data reported in ChEMBL document CHEMBL1122356, “The antihypertensive and positive inotropic diterpene forskolin: effects of structural modifications on its activity” (J Med Chem, 1983).
pEC50: −log10 of the molar value. Active and inactive are the calls of the source. The rule behind the calls is not given here.

Columns and labels:
[1] = organism: Rattus norvegicus; experiment: Difference in systolic blood pressure observed prior to the first application and 2 hr after the fifth application to spontaneously hypertensive rats (SHR); NS denotes not significant; type: functional, organism-based; conditions: Artery
[2] = organism: Felis catus; experiment: Effective dose in cat was determined; type: functional
Procedure, shortened: (§1)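 Cats of either sex (3.0-4.5 kg) under chloralose anesthesia (70 mg/kg iv). Compounds were dissolved in propylene glycol (10 mg/mL stock), diluted in distilled water and injected iv via the femoral vein at 30, 100, 300, 500 and 1000 µg/kg, three animals per dose. Fall in mean arterial pressure (femoral artery transducer) was read at 10 min. ED20 was taken from log dose-response curves.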

[3] = system: Rattus norvegicus; experiment: Difference in systolic blood pressure observed prior to the first application and 2 hr after the fifth application at 20 mg/kg, po daily for 5 days to spontaneously hypertensive rats (SHR); type: functional, Artery
Procedure, shortened: (§2)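 Male SH rats (Wistar-Okamoto derived, 250-300 g, 12-16 weeks old) with systolic pressure above 160 mmHg, in groups of six. The dose was given orally once daily for 5 days as a suspension in 0.5% carboxymethylcellulose, and a vehicle control group was run. Systolic pressure was read by tail-cuff after 10 min warming at 37-38 °C, before dosing and 2 h post-dose. Paired Student's t test.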

[4] = organism: Rattus norvegicus; experiment: Difference in systolic blood pressure observed prior to the first application and 2 hr after the fifth application to spontaneously hypertensive rats (SHR); type: functional, Artery
Procedure, shortened: (§3)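 Groups of six conscious male SH rats (Wistar-Okamoto origin, 250-300 g, 12-16 weeks; systolic pressure >160 mmHg) received 25 mg/kg po daily for 5 days as a 0.5% carboxymethylcellulose suspension, with vehicle controls. Systolic pressure was taken by tail-cuff after warming at 37-38 °C for 10 min, before the first dose and 2 h after each dose. Paired t test; only falls >15 mmHg with p < 0.05 were listed.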

[5] = system: Felis catus; experiment: Percent fall in blood pressure, 10 min after intravenous administration at doses 500 ug/kg in cat; type: functional; procedure, shortened: as §1
[6] = organism: Cavia porcellus; experiment: Positive ionotropic activity (0.1x10E 6 g/mL) was determined in guinea pig; no significant activity; type: functional, organism-based
[7] = organism: Rattus norvegicus; experiment: Difference in systolic blood pressure observed prior to the first application and 2 hr after the fifth application to spontaneously hypertensive rats(SHR); type: functional, Artery; procedure, shortened: as §3
[8] = organism: Cavia porcellus; experiment: Positive ionotropic activity determined as effective concentration in guinea pig; Range 6.8*10e-7 to 1.75x10E-6M; type: functional, organism-based
[9] = system: Felis catus; experiment: Percent fall in blood pressure, 10 min after intravenous administration at doses 300 ug/kg in cat; type: functional; procedure, shortened: as §1
[10] = system: Rattus norvegicus; experiment: Difference in systolic blood pressure observed prior to the first application and 2 hr after the fifth application at 10 mg/kg, po daily for 5 days to spontaneously hypertensive rats (SHR); type: functional, Artery; procedure, shortened: as §2
[11] = system: Rattus norvegicus; experiment: Difference in systolic blood pressure observed prior to the first application and 2 hr after the fifth application at 5 mg/kg, po daily for 5 days to spontaneously hypertensive rats (SHR); type: functional, Artery; procedure, shortened: as §2

SMILES | ED20 [2] | Delta blood pressure [4] | Activity [6] | further results
C=C[C@@]1(C)CC(=O)[C@]2(O)C3(C)[C@@H](OC(=O)Nc4ccccc4)CCC(C)(C)[C@@H]3C(O)C(OC(C)=O)[C@@]2(C)O1 (stereo not given in full) | > 0.5 mg/kg |  |  | Delta blood pressure [1]: inactive
C=C[C@@]1(C)CC(=O)[C@]2(O)C3(C)[C@@H](O)CCC(C)(C)[C@@H]3C(OC(=O)CC)C(O)[C@@]2(C)O1 (stereo not given in full) | > 0.5 mg/kg |  |  | Delta blood pressure [3]: -26.33 mmHg
C=C[C@@]1(C)CC(=O)[C@]2(O)[C@@]3(C)[C@@H](O)CCC(C)(C)[C@@H]3[C@H](O)[C@H](O)[C@@]2(C)O1 | > 0.5 mg/kg | -24.6 mmHg | no significant activity | Decrease in blood pressure [5]: 20%
C=C[C@@]1(C)CC(=O)[C@]2(O)C3(C)[C@@H](O)CCC(C)(C)[C@@H]3C(OC(C)=O)C(OC(=O)CC)[C@@]2(C)O1 (stereo not given in full) | > 0.5 mg/kg | 0 mmHg |  | 
C=C[C@@]1(C)CC(=O)[C@@H]2C3(C)CCCC(C)(C)[C@@H]3C(O)C(OC(C)=O)[C@@]2(C)O1 (stereo not given in full) | > 0.5 mg/kg | 0 mmHg | no significant activity | 
CC(=O)OC1C(O)[C@H]2C(C)(C)CC[C@H](O)C2(C)[C@@]2(O)C(=O)C[C@](C)(C3CO3)O[C@]12C (stereo not given in full) | > 0.5 mg/kg |  |  | Delta blood pressure [7]: -22.67 mmHg
C=C[C@@]1(C)CC(=O)[C@@]23OS(=O)O[C@H]4CCC(C)(C)[C@H](C5OS(=O)OC5[C@@]2(C)O1)C43C (stereo not given in full) | > 0.5 mg/kg |  | no significant activity | Delta blood pressure [7]: 0 mmHg
C=C[C@@]1(C)CC(=O)[C@]2(O)C3(C)[C@@H](O)CCC(C)(C)[C@@H]3C(O)C(OC(=O)OCC)[C@@]2(C)O1 (stereo not given in full) | > 0.5 mg/kg | 0 mmHg | no significant activity | 
C=C[C@@]1(C)CC(=O)[C@]2(O)C3(C)[C@@H](O)CCC(C)(C)[C@@H]3C3OC(=O)OC3[C@@]2(C)O1 (stereo not given in full) | > 0.5 mg/kg | -24.67 mmHg |  | 
C=C[C@@]1(C)CC(=O)[C@]2(O)C3(C)[C@@H](O)CCC(C)(C)[C@@H]3C(O)C(OS(=O)(=O)c3ccc(C)cc3)[C@@]2(C)O1 (stereo not given in full) | > 0.5 mg/kg |  | no significant activity | Delta blood pressure [7]: -27.3 mmHg
C=C[C@@]1(C)C[C@H](O)[C@]2(O)C3(C)[C@@H](O)CCC(C)(C)[C@@H]3C(O)C(OC(C)=O)[C@@]2(C)O1 (stereo not given in full) | > 0.5 mg/kg | 0 mmHg |  | 
C=C[C@@]1(C)CC(=O)[C@]2(O)C3(C)[C@@H](OC)CCC(C)(C)[C@@H]3C(O)C(OC(C)=O)[C@@]2(C)O1 (stereo not given in full) | > 0.5 mg/kg | 0 mmHg | no significant activity | 
C=C[C@@]1(C)CC(=O)[C@]2(O)C3(C)[C@@H](O)CCC(C)(C)[C@@H]3C(OC(C)=O)C(O)[C@@]2(C)O1 (stereo not given in full) | > 0.5 mg/kg | -28 mmHg | no significant activity | pEC50 [8]: 5.96; Decrease in blood pressure [9]: 20%
C=C[C@@]1(C)C[C@H](O)[C@]2(O)C3(C)[C@@H](O)CCC(C)(C)[C@@H]3C(O)C(O)[C@@]2(C)O1 (stereo not given in full) | > 0.5 mg/kg |  | no significant activity | Delta blood pressure [10]: -19.3 mmHg
CC[C@@]1(C)CC(=O)[C@]2(O)C3(C)[C@@H](O)CCC(C)(C)[C@@H]3C(O)C(OC(C)=O)[C@@]2(C)O1 (stereo not given in full) | > 0.5 mg/kg |  |  | Delta blood pressure [3]: -15.7 mmHg
C=C[C@@]1(C)CC(=O)[C@]2(O)C3(C)[C@@H](O[Si](C)(C)C)CCC(C)(C)[C@@H]3C(O)C(OC(C)=O)[C@@]2(C)O1 (stereo not given in full) | > 0.5 mg/kg |  |  | Delta blood pressure [7]: 0 mmHg
C=C[C@@]1(C)CC(=O)[C@@]23OC(=O)O[C@H]4CCC(C)(C)[C@H](C5OC(=O)OC5[C@@]2(C)O1)C43C (stereo not given in full) | > 0.5 mg/kg | -23 mmHg | no significant activity | 

SMILES | ED20 [2] | Delta blood pressure [4] | Activity [6] | further results
C=C[C@@]1(C)CC(=O)[C@]2(O)C3(C)[C@@H](OCCN(CC)CC)CCC(C)(C)[C@@H]3C(OC(C)=O)C(O)[C@@]2(C)O1.Cl (stereo not given in full) | > 0.5 mg/kg | -26.7 mmHg | no significant activity | 
C=C[C@@]1(C)CC(=O)[C@]2(O)C3(C)C(O)CCC(C)(C)[C@@H]3C(OC(C)=O)C(OC(C)=O)[C@@]2(C)O1 (stereo not given in full) | > 0.5 mg/kg | -24.3 mmHg | no significant activity | 
C=C[C@@]1(C)CC(=O)[C@]2(O)C3(C)[C@@H](O)CCC(C)(C)[C@@H]3C(O)C(OC(=O)CC)[C@@]2(C)O1 (stereo not given in full) | > 0.5 mg/kg | -25.3 mmHg |  | 
Nc1cc(N2CCCCC2)nc(N)[n+]1[O-] [MINOXIDIL] | > 0.5 mg/kg |  | no significant activity | Delta blood pressure [11]: -51.2 mmHg
C=C[C@@]1(C)CC(=O)[C@]2(O)C3(C)[C@@H](OC(=O)C(C)(C)C)CCC(C)(C)[C@@H]3C(O)C(OC(=O)C(C)(C)C)[C@@]2(C)O1 (stereo not given in full) | > 0.5 mg/kg |  |  | Delta blood pressure [7]: 0 mmHg
C=C[C@@]1(C)CC(=O)[C@]2(O)C3(C)[C@@H](O)CCC(C)(C)[C@@H]3C(O)C(OC=O)[C@@]2(C)O1 (stereo not given in full) | > 0.5 mg/kg | -23.7 mmHg | no significant activity | 
C=C[C@@]1(C)CC(=O)[C@]2(O)C3(C)C(=O)CCC(C)(C)[C@@H]3C(O)C(OC(C)=O)[C@@]2(C)O1 (stereo not given in full) | > 0.5 mg/kg | 0 mmHg | no significant activity | 
CC(=O)OC1C(O)[C@H]2C(C)(C)CC[C@H](O)C2(C)[C@@]2(O)C(=O)C[C@](C)(C=O)O[C@]12C (stereo not given in full) | > 0.5 mg/kg |  |  | Delta blood pressure [7]: -22 mmHg
C=C[C@@]1(C)CC(=O)[C@@]23OC(=O)O[C@H]4CCC(C)(C)[C@H](C(O)C(OC(C)=O)[C@@]2(C)O1)C43C (stereo not given in full) | > 0.5 mg/kg | -16.7 mmHg | no significant activity | 
C=C[C@@]1(C)CC(=O)[C@]2(O)C3(C)[C@@H](OCc4ccccc4)CCC(C)(C)[C@@H]3C(O)C(OC(=O)C(C)(C)Br)[C@@]2(C)O1 (stereo not given in full) | > 0.5 mg/kg |  |  | Delta blood pressure [7]: 0 mmHg
C=C[C@@]1(C)CC(=O)[C@]2(O)C3(C)[C@@H](OC)CCC(C)(C)[C@@H]3C(OC(C)=O)C(O)[C@@]2(C)O1 (stereo not given in full) | > 0.5 mg/kg | -25.3 mmHg | no significant activity | 
CN1CCN(CC(O)[C@@]2(C)CC(=O)[C@]3(O)C4(C)[C@@H](O)CCC(C)(C)[C@@H]4C(O)C(O)[C@@]3(C)O2)CC1.Cl.Cl (stereo not given in full) | > 0.5 mg/kg |  | no significant activity | Delta blood pressure [1]: inactive
C=C[C@@]1(C)CC(=O)[C@@]23OS(=O)O[C@H]4CCC(C)(C)[C@H](C(O)C(OC(C)=O)[C@@]2(C)O1)C43C (stereo not given in full) | > 0.5 mg/kg |  | no significant activity | Delta blood pressure [7]: -31 mmHg
C=C[C@@]1(C)CC(=O)[C@]2(O)C3(C)[C@@H](O)CCC(C)(C)[C@@H]3C(O)C(OC(=O)CCC)[C@@]2(C)O1 (stereo not given in full) | > 0.5 mg/kg | -19.7 mmHg | no significant activity | 
C=C[C@@]1(C)CC(=O)[C@]2(O)C3(C)[C@@H](O)CCC(C)(C)[C@@H]3C(O)C(OC(=O)N(CC)CC)[C@@]2(C)O1 (stereo not given in full) | > 0.5 mg/kg | 0 mmHg | no significant activity | 
C=C[C@@]1(C)CC(=O)[C@]2(O)C3(C)[C@@H](O)CCC(C)(C)[C@@H]3C(O)C(OC(C)=O)[C@@]2(C)O1 (stereo not given in full) | 0.038 mg/kg | -26 mmHg | no significant activity | 
